Experimental findings from the array DNA melting data of Ke et al. (doi:10.1101/2024.01.08.574731) are described below.

Series [1] in a line: folding enthalpy; higher = less favourable; fluorescence melt of hairpins on a sequencing array, two-state fit. The conditions noted are these: sodium 0.088 M. The essentials:
(§1)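 Folding enthalpy and melting temperature come from bootstrapped two-state fits to Cy3 fluorescence of library hairpins carrying annealed Cy3 and quencher oligos on a sequenced MiSeq flow cell. Imaging was done in 50 mM Na-HEPES pH 8.0, 25 mM NaCl, stepping by 2.5 °C up to 60 °C, and signals were normalised to pre-quench Cy3 and to control constructs. Results of four replicates were combined by inverse variance, and fitted temperatures were raised by 9.35 °C to match UV melts.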

Series [2] in a line: melting temperature; fluorescence melt of hairpins on a sequencing array, two-state fit, raised by 9.35 °C to match UV melts. The conditions noted are these: sodium 0.088 M. In short, it runs like this: as §1

As to GACAAGCGAAAGCTCGTC (((.(((....))).))), in series [1], the folding enthalpy is -21 kcal/mol. For the same sequence, in series [2], the Tm was 49.3 °C.
Take GCCTCCCGAAAGGGTGGC (((.(((....))).))): in series [1], the folding enthalpy is -36.1 kcal/mol. The Tm in series [2] is 67.9 °C.
Turning to GGATTACGAAAGTACTCC (((.(((....))).))), the folding enthalpy in series [1] was -27.9 kcal/mol. For the same sequence, in series [2], the Tm worked out at 41.1 °C.
The like results for GACTACGAAAGTACGGTC ((((((....)))..))) were, in that order, -20.4 kcal/mol and 32 °C.
In the case of GATCTGCAACCAGATC ((((((....)))))), in series [1], the folding enthalpy was -31.7 kcal/mol. In addition, the Tm in series [2] was 46.2 °C.
On to GGTTCCCGAAAGGGTACC (((.(((....))).))), for which, in series [1], the folding enthalpy is -33.6 kcal/mol. In series [2], the Tm is 57.5 °C.
On to GCGATCATTCGC ((((....)))), for which the folding enthalpy in series [1] is -26.6 kcal/mol. Further, in series [2], the Tm was 50.7 °C.
On the same counts, the results for GATGATCCGAAAGGAATC (((..(((....)))))) are -14.3 kcal/mol and 34.7 °C.
Consider GAATCCGGAAACGAATTC ((((.((....)).)))), for which the folding enthalpy in series [1] is -21.1 kcal/mol. Moreover, in series [2], the Tm is 34.1 °C.
For GGGTTTGGAAACAAGTCC ((..(((....)))..)), in series [1], the folding enthalpy was -22.3 kcal/mol. Moreover, the Tm in series [2] came to 30.4 °C.
For GCATGCGAAAGCAAGTGC ((((((....)))..))), the folding enthalpy in series [1] was -17.8 kcal/mol. In addition, the Tm in series [2] was found to be 46.8 °C.
On to CGGGCGGAAACGCCTCCG ((((((....)))..))), for which the folding enthalpy in series [1] was -8.08 kcal/mol. In series [2], the Tm stood at 36.1 °C.
For GTTCATGGAAACATGAAC (((((((....))))))), the folding enthalpy in series [1] is -49.9 kcal/mol. Further, in series [2], the Tm was determined as 58.2 °C.
As for GGTAAGCGAAAGCTACC (((.(((....)))))), the folding enthalpy in series [1] is -26.7 kcal/mol. In addition, the Tm in series [2] came to 55 °C.
On to GCGCGGCGAAAGCATCGC (((..((....))..))), for which the folding enthalpy in series [1] is -20.6 kcal/mol. In series [2], the Tm came to 57.5 °C.
In the case of GGTCCCGGAAACGGGATC (.(((((....))))).), in series [1], the folding enthalpy was -24.2 kcal/mol. Moreover, the Tm in series [2] amounted to 57.1 °C.
In the case of GATCAGCCTACTGATC ((((((....)))))), in series [1], the folding enthalpy was -35.2 kcal/mol. In addition, the Tm in series [2] stood at 49.9 °C.
On the same counts, the results for GCCCGGACGAAAGTCGGC (((..(((....)))))) are -14.5 kcal/mol and 50.9 °C.
On to GTGTTGCGAAAGCATCAC (((.(((....))).))), for which the folding enthalpy in series [1] was -30.7 kcal/mol. In addition, in series [2], the Tm was determined as 54 °C.
Turning to CGTCACCGGAAACGGACG (((..(((....)))))), the folding enthalpy in series [1] is -21.6 kcal/mol. Also, the Tm in series [2] turned out to be 36.4 °C.
Turning to GATCCGATAGCGGATC ((((((....)))))), the folding enthalpy in series [1] was -38.9 kcal/mol. Moreover, the Tm in series [2] turned out to be 54.3 °C.
For the sequence GCGATGCCTCGC ((((....)))), in series [1], the folding enthalpy is -20.5 kcal/mol. Also, the Tm in series [2] is 50.4 °C.
GCAAGCGAAAGCTGCTGC ((((((....)))..))): the folding enthalpy in series [1] is -19.5 kcal/mol. The Tm in series [2] was 67.2 °C.
For GGCATCGAAAGATCAGCC ((((((....)))..))), the folding enthalpy in series [1] was -25 kcal/mol. The Tm in series [2] is 39.2 °C.
The like results for GGCCGGGCGAAAGCCGCC (((..(((....)))))) were, in that order, -18.1 kcal/mol and 57.7 °C.
Turning to GGGCGAGCGAAAGCTCCC (((..(((....)))))), the folding enthalpy in series [1] is -13.1 kcal/mol. In addition, the Tm in series [2] was 50.5 °C.
On the same counts, the results for GTCTCCGGAAACGGGGAC (((.(((....))).))) are -41.1 kcal/mol and 57.7 °C.
As for GCTTATGGAAACATAAGC (((((((....))))))), the folding enthalpy in series [1] is -40.6 kcal/mol. Moreover, the Tm in series [2] was 56 °C.
As to GCGCGTCGAAAGACCGC (((.(((....)))))), in series [1], the folding enthalpy was -32.8 kcal/mol. Moreover, the Tm in series [2] turned out to be 67.3 °C.
On the same counts, the results for GAAAGCGGAAACGCTTTC (((((((....))))))) are -41 kcal/mol and 65.5 °C.
With GCATCCGGAAACGAATGC ((((.((....)).)))), in series [1], the folding enthalpy is -44.1 kcal/mol. Besides, in series [2], the Tm worked out at 45.5 °C.
The like results for GCGGCGCGAAAGCGTTGC ((..(((....)))..)) were, in that order, -21.2 kcal/mol and 66.5 °C.
On to GTCATGCCGAAAGGCGAC (((..(((....)))))), for which the folding enthalpy in series [1] was -12.3 kcal/mol. For the same sequence, the Tm in series [2] is 41.3 °C.
Turning to GCCCCAGGAAACCGGGAC (.(((.(....).))).), in series [1], the folding enthalpy was -16.3 kcal/mol. The Tm in series [2] is 31.1 °C.
On the same counts, the results for GTCATTACGAAAGTAGAC (((..(((....)))))) are -9.42 kcal/mol and 26.7 °C.
The like results for GGCTTCGAAAGAAGGGCC ((((((....)))..))) were, in that order, -19.6 kcal/mol and 40.4 °C.
With GCCGCCGAAAGGCCCGGC ((((((....)))..))), the folding enthalpy in series [1] was -17.4 kcal/mol. In series [2], the Tm amounted to 48 °C.
